# Test results: ChEMBL document CHEMBL4145441, “Discovery of N-(5-((5-chloro-4-((2-(isopropylsulfonyl)phenyl)amino)pyrimidin-2-yl)amino)-4-methoxy-2-(4-methyl-1,4-diazepan-1-yl)phenyl)acrylamide (CHMFL-ALK/EGFR-050) as a potent ALK/EGFR dual kinase inhibitor capable of overcoming a variety of ALK/EGFR associated drug resistant mutants in NSCLC” (Eur J Med Chem, 2017)
# Active and inactive are the calls of the source. The rule behind the calls is not given here.
# What was measured:
# [1] = biological target: T1, Epidermal growth factor receptor (Homo sapiens, UniProt P00533); assay: Inhibition of recombinant human wild-type His-tagged EGFR expressed in mammalian expression system using Tyr 4 peptide as substrate after 1 hr in presence of ATP by Z-LYTE kinase assay
# [2] = biological target: T2, ALK tyrosine kinase receptor (Homo sapiens, UniProt Q9UM73); assay: Inhibition of recombinant human wild-type GST-tagged ALK expressed in Baculovirus expression system using Tyr 1 peptide as substrate after 1 hr by Z-LYTE assay
# Target sequence in this assay (Q9UM73 whole entry): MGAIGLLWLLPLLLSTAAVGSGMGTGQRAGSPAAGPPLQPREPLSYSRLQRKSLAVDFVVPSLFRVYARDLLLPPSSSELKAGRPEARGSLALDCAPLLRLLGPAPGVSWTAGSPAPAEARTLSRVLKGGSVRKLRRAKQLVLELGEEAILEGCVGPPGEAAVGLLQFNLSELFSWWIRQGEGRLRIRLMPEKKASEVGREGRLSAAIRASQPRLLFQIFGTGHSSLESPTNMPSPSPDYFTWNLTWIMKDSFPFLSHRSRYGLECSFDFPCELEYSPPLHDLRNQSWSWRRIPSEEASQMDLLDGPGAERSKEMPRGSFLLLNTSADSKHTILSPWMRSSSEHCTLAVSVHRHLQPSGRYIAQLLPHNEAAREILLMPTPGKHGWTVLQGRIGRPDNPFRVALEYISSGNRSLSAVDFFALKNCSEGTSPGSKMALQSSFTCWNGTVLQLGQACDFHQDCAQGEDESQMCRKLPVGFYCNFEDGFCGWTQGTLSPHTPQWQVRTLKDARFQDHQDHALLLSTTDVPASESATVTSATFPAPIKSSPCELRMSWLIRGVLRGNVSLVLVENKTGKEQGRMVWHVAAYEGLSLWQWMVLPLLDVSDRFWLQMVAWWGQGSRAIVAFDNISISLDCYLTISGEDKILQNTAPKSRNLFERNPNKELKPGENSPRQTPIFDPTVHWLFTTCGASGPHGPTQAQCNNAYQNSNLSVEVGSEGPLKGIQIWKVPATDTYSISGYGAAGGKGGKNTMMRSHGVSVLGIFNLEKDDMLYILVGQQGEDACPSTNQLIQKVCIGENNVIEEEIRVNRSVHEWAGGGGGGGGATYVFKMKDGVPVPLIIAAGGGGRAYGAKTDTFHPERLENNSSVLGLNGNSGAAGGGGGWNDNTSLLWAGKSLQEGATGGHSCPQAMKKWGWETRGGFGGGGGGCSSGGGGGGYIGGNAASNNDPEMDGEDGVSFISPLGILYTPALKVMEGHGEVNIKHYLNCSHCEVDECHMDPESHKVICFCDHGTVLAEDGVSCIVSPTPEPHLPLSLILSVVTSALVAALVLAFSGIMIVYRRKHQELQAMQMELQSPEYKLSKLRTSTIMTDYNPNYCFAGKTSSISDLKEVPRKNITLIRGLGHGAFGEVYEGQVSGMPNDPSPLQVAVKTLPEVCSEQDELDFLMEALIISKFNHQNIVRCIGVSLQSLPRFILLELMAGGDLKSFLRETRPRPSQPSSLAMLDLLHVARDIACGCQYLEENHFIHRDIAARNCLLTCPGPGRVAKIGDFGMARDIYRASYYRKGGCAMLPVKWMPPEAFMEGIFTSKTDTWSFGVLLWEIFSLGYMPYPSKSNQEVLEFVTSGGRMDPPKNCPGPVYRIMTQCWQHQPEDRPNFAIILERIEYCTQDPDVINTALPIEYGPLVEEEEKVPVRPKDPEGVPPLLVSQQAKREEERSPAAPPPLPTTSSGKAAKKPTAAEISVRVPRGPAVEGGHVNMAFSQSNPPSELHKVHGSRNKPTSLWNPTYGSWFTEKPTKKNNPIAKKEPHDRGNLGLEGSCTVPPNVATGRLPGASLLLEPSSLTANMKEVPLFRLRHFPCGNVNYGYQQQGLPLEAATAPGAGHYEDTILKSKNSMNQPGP
# Homo sapiens = organism: Homo sapiens; assay: Selectivity index, ratio of IC50 for recombinant human GST-tagged EGFR L858R mutant to IC50 for recombinant human GST-tagged EGFR T790M mutant
# [3] = Antiproliferative activity against mouse BAF3 cells after 72 hrs by CellTiter-Glo assay; type: cell-based
# [4] = test system: Epidermal growth factor receptor (Homo sapiens), P00533 [C797S]; assay: Inhibition of TEL-fused EGFR C797S mutant (unknown origin) expressed in mouse BAF3 cells assessed as decrease in cell proliferation after 72 hrs by CellTiter-Glo assay; type: cell-based
# [5] = biological target: T1, Epidermal growth factor receptor; assay: Inhibition of full length EGFR del19 mutant (unknown origin) expressed in mouse BAF3 cells assessed as decrease in cell proliferation after 72 hrs by CellTiter-Glo assay; type: cell-based
# [6] = test system: Epidermal growth factor receptor (Homo sapiens), P00533 [L858R,T790M,C797S]; assay: Inhibition of full length EGFR L858R/T790M/C797S mutant (unknown origin) expressed in mouse BAF3 cells assessed as decrease in cell proliferation after 72 hrs by CellTiter-Glo assay; type: cell-based
# NCI-H1975 [7] = assay: Antiproliferative activity against human NCI-H1975 cells harboring EGFR L858R/T790M mutant after 72 hrs by CellTiter-Glo assay; type: functional; settings: NCI-H1975, 72 h
# Procedure, shortened: (§1)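 Antiproliferative GI50 against H1975 and H3122 cells; each GI50 value obtained from triplicate testing.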
# PC-9 [8] = assay: Antiproliferative activity against human PC9 cells harboring EGFR del19 mutant after 72 hrs by CellTiter-Glo assay; type: functional; settings: PC-9, 72 h
# NCI-H2122 = assay: Antiproliferative activity against human NCI-H2122 cells harboring wild-type EGFR after 72 hrs by CellTiter-Glo assay; type: functional; settings: NCI-H2122, 72 h
# NCI-H1355 = assay: Antiproliferative activity against human NCI-H1355 cells harboring wild-type EGFR after 72 hrs by CellTiter-Glo assay; type: functional; settings: NCI-H1355, 72 h
# NCI-H3122 [9] = assay: Antiproliferative activity against human NCI-H3122 cells harboring EML4-fused ALK varian1 after 72 hrs by CellTiter-Glo assay; type: functional; settings: NCI-H3122, 72 h; procedure, shortened: as §1
# [10] = AUC (0 to infinity) in Sprague-Dawley rat at 1 mg/kg, iv; type: ADME, organism-based; set-up: dose 1 mg/kg, route intravenous, time infinity; settings: in vivo
# Procedure, shortened: (§2)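 Rats dosed once intravenously at 1 mg/kg or orally at 10 mg/kg. Plasma exposure parameters derived: AUC0-t, AUC0-∞, MRT(0-t), Cmax, Tmax, T1/2 and oral bioavailability (F%). Values reported as mean ± spread.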
# [11] = MRT (0 to t) in Sprague-Dawley rat at 1 mg/kg, iv; type: ADME, organism-based; settings: in vivo
# Procedure, shortened: (§3)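 Pharmacokinetics in rats given a single dose either intravenously at 1 mg/kg or orally at 10 mg/kg. Plasma parameters derived include AUC0-t, AUC0-∞, MRT(0-t), Cmax, Tmax, T1/2 and oral F (%).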
# [12] = Cmax in Sprague-Dawley rat at 1 mg/kg, iv; type: ADME, organism-based; set-up: dose 1 mg/kg, route intravenous; settings: in vivo; procedure, shortened: as §2
# [13] = Tmax in Sprague-Dawley rat at 1 mg/kg, iv; type: ADME, organism-based; settings: in vivo; procedure, shortened: as §3
# [14] = AUC (0 to t) in Sprague-Dawley rat at 10 mg/kg, po; type: ADME, organism-based; settings: in vivo; procedure, shortened: as §2
# [15] = MRT (0 to t) in Sprague-Dawley rat at 10 mg/kg, po; type: ADME, organism-based; settings: in vivo; procedure, shortened: as §3
# [16] = Cmax in Sprague-Dawley rat at 10 mg/kg, po; type: ADME, organism-based; set-up: dose 10 mg/kg, route oral; settings: in vivo; procedure, shortened: as §2
# [17] = Tmax in Sprague-Dawley rat at 10 mg/kg, po; type: ADME, organism-based; settings: in vivo; procedure, shortened: as §3
# [18] = biological target: T1, Epidermal growth factor receptor; assay: Inhibition of EGFR in human PC9 cells assessed as inhibition of ERK-1/2 phosphorylation at Thr202/Tyr204 residues at 30 nM after 4 hrs by immunoblotting method; type: cell-based
# [19] = biological target: T1, Epidermal growth factor receptor; assay: Inhibition of EGFR in human A549 cells assessed as reduction in EGF-induced AKT phosphorylation at Ser473 residue up to 3 uM after 4 hrs by immunoblotting method; type: cell-based
# [20] = biological target: T1, Epidermal growth factor receptor; assay: Inhibition of EGFR in human A549 cells assessed as reduction in EGF-induced eIF4E phosphorylation at Ser209 residue up to 3 uM after 4 hrs by immunoblotting method; type: cell-based
# [21] = biological target: T2, ALK tyrosine kinase receptor; assay: Inhibition of ALK in human NCI-H3122 cells harboring EML4-fused ALK assessed as reduction in ALK-induced AKT phosphorylation at Ser473 residue up to 3 uM after 2 hrs by immunoblot method; type: cell-based
# Target sequence in this assay (Q9UM73 19-1620 limits assumed): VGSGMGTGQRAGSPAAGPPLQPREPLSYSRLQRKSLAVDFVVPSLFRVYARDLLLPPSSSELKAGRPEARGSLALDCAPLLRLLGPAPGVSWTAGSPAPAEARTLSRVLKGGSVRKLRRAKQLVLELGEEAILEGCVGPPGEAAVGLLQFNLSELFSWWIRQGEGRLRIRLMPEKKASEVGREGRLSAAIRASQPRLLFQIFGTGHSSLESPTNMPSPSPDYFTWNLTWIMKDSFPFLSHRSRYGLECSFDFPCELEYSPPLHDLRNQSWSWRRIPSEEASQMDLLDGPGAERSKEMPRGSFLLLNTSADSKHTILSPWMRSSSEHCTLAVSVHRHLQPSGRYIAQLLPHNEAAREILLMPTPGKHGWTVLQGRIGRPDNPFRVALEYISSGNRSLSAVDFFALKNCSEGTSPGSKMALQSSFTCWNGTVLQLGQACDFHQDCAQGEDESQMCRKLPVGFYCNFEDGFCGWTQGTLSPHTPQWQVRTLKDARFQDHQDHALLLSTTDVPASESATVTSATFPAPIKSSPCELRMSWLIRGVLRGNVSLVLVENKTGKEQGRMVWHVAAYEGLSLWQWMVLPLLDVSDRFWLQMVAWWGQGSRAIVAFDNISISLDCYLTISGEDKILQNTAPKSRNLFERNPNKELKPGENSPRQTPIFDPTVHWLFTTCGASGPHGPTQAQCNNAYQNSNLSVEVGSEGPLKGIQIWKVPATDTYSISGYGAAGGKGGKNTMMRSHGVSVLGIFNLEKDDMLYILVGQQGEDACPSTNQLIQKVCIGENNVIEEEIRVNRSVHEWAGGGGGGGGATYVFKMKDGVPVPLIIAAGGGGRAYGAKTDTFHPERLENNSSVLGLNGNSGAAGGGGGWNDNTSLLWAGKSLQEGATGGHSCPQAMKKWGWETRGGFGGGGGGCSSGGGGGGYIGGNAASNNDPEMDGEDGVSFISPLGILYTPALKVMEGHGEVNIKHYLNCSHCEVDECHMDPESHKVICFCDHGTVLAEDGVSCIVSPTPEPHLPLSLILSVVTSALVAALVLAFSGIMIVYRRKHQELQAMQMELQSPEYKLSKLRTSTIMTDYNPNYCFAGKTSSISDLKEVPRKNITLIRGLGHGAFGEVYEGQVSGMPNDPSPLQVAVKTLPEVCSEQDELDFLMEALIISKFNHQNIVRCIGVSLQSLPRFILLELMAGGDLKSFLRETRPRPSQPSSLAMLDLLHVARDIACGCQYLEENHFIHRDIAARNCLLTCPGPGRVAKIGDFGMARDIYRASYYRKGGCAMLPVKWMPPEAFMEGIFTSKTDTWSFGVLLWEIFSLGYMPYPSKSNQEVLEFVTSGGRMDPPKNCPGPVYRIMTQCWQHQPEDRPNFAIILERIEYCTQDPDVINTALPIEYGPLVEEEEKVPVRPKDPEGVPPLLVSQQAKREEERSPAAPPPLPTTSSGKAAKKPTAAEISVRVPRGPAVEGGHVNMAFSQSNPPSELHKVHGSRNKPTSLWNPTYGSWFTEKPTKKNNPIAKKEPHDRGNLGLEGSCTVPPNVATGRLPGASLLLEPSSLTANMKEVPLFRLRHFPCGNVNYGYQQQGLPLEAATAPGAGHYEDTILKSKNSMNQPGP
# PC-9 [22] = assay: Induction of apoptosis in human PC9 cells assessed as increase in cleaved PARP expression level at 300 nM to 1 uM after 24 hrs by Western blot method; type: functional, cell-based
# NCI-H3122 [23] = assay: Induction of apoptosis in human NCI-H3122 cells assessed as increase in cleaved caspase-3 expression level at 300 nM after 24 hrs by Western blot method; type: functional, cell-based
# NCI-H3122 [24] = assay: Antitumor activity against human NCI-H3122 cells xenografted in nu/nu mouse assessed as tumor growth inhibition at 10 mg/kg, po qd administered for 28 days; type: functional; settings: 672 h, read-out: TGI
# NCI-H3122 [25] = assay: Antitumor activity against human NCI-H3122 cells xenografted in po dosed nu/nu mouse assessed as decrease in cell proliferation administered for 28 days by Ki67 staining-based immunohistochemical analysis; type: functional, organism-based
# [26] = biological target: T2, ALK tyrosine kinase receptor; assay: Reversible inhibition of ALK phosphorylation at Tyr1604 residue in human NCI-H3122 cells at 30 to 300 nM measured 1 to 24 hrs post compound wash out by immunoblotting method; type: cell-based
# Target sequence in this assay (Q9UM73 19-1620 limits assumed): as above
# [27] = test system: ALK tyrosine kinase receptor (Homo sapiens), Q9UM73 [C1156Y]
# NCI-H1975 [28] = assay: Antitumor activity against human NCI-H1975 cells xenografted in po dosed nu/nu mouse assessed as tumor growth inhibition administered for 21 days
# Mus musculus = assay: Toxicity in nu/nu mouse xenografted with human NCI-H1975 cells assessed as change in body weight at 10 to 40 mg/kg, po qd administered for 21 days; settings: in vivo, 504 h
# NCI-H1975 [29] = assay: Antitumor activity against human NCI-H1975 cells xenografted in nu/nu mouse assessed as tumor growth inhibition at 20 mg/kg, po qd administered for 21 days; settings: 504 h, read-out: TGI
# NCI-H1975 [30] = assay: Antitumor activity against human NCI-H1975 cells xenografted in po dosed nu/nu mouse assessed as decrease in cell proliferation administered for 21 days by Ki67 staining-based immunohistochemical analysis
# T1 sequence (P00533 whole entry): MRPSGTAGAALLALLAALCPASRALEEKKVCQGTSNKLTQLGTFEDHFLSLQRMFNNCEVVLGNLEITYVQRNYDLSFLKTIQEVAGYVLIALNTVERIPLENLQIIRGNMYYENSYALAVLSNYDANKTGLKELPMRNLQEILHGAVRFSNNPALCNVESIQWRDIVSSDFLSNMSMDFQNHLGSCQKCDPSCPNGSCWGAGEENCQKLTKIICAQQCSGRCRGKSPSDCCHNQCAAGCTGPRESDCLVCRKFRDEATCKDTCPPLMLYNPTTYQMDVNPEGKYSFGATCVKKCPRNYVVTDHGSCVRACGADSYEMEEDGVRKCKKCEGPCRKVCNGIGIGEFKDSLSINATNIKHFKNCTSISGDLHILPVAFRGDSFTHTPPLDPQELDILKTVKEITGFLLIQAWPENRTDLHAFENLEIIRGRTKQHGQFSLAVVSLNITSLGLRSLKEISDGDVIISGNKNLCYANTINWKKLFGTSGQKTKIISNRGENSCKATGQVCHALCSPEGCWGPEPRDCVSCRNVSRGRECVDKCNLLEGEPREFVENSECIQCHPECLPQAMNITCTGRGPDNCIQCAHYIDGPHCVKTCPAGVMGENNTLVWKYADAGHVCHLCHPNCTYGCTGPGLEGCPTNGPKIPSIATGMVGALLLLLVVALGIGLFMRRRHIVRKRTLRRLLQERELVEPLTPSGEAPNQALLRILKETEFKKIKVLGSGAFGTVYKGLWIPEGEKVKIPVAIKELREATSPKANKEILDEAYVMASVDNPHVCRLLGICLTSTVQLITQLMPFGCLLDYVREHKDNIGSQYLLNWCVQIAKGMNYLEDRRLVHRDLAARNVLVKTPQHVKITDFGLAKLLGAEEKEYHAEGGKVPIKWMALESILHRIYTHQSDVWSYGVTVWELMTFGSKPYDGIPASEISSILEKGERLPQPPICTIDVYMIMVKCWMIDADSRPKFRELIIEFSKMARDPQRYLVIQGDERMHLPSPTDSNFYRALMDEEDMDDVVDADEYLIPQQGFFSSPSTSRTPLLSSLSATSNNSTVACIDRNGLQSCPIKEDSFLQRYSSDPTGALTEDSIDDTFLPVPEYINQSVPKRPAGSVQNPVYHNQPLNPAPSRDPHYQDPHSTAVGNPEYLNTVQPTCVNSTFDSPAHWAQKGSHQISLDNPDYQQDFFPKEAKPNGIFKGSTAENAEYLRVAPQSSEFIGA
# Chain of ALK tyrosine kinase receptor (Homo sapiens), Q9UM73 [C1156Y] (Q9UM73 whole entry C1156Y, looked up): as the sequence (Q9UM73 whole entry) above, with C1156Y counted along it
structure (smiles),measurement,setting,value
C=CC(=O)Nc1cc(Nc2ncc(Cl)c(Nc3ccccc3S(=O)(=O)C(C)C)n2)c(OC)cc1N1CCCN(C)CC1,IC50,[1],108 nM
same,IC50,[2],9.8 nM
same,Ratio IC50,Homo sapiens,20 to 30
same,GI50 at 72 h,[3],1200 nM
same,GI50,[4],230 nM
same,GI50,[5],8.5 nM
same,GI50,[6],1100 nM
same,GI50,NCI-H1975 [7],15 nM
same,GI50,PC-9 [8],15 nM
same,GI50,NCI-H2122,1800 nM
same,GI50,NCI-H1355,1400 nM
same,GI50,NCI-H3122 [9],< 0.3 nM
same,AUC(0-inf),[10],720 ng·h/mL
same,MRT last,[11],0.947 h
same,Cmax,[12],1490 ng/mL
same,Tmax,[13],1.02 min
same,AUC(0-t),[14],1140 ng·h/mL
same,MRT last,[15],4.12 h
same,Cmax,[16],283 ng/mL
same,Tmax,[17],4 h
same,inhibition,[18],Active
same,inhibition,[19],inactive
same,inhibition,[20],inactive
same,inhibition,[21],Active
same,Activity,PC-9 [22],Active
same,Activity,NCI-H3122 [23],Active
same,inhibition in vivo at 10 mg/kg,NCI-H3122 [24],10.8%
same,Activity,NCI-H3122 [25],Dose-dependent effect
same,inhibition,[26],Active
same,GI50,[27],6.9 nM
same,TGI,NCI-H1975 [28],Dose-dependent effect
same,Activity,Mus musculus,Non-Toxic
same,inhibition in vivo at 20 mg/kg,NCI-H1975 [29],96%
same,Activity,NCI-H1975 [30],Dose-dependent effect
